Experimental data published in ChEMBL document CHEMBL2169822, “Discovery and optimization of 1,3,4-trisubstituted-pyrazolone derivatives as novel, potent, and nonsteroidal farnesoid X receptor (FXR) selective antagonists” (J Med Chem, 2012).
The source made the active and inactive calls. The rule behind the calls is not given here.

Assays:
[1] = target: T1, Peroxisome proliferator-activated receptor delta (Homo sapiens) (UniProt Q03181); assay: Agonist activity at recombinant PPARdelta LBD expressed in HEK293T cells co-expressing GAL4 DBD at 20 uM by transactivation assay; format: functional, cell-based; details: HEK-293T
T1 sequence (whole entry): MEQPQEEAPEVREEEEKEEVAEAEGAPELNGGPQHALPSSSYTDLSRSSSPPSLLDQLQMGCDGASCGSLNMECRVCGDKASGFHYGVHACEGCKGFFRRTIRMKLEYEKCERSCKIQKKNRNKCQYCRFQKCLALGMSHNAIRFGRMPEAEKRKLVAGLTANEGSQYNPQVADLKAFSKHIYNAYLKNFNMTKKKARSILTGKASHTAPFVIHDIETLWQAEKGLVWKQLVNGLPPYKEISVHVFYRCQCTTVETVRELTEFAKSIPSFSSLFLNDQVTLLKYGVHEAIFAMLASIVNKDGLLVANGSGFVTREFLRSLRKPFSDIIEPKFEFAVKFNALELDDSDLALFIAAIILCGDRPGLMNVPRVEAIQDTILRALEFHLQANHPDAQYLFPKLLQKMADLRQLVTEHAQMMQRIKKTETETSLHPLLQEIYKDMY
Method in brief: (§1)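 One-hybrid assay in HEK293T cells cotransfected with a Gal4 DBD–NR-LBD fusion (RXRα, LXRα, GR, PR, PPARδ or PPARγ) plus UAS-TK-Luc reporter. Compound was 20 μM, given alone or with agonist: 9cRA 0.1 μM (RXRα), TO901317 0.5 μM (LXRα), dexamethasone 50 nM (GR), progesterone 100 nM (PR), GW1516 10 μM (PPARδ), rosiglitazone 10 μM (PPARγ). Luciferase read-out; three independent experiments.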

[2] = target: T2, Oxysterols receptor LXR-alpha (Homo sapiens) (UniProt Q13133); assay: Agonist activity at recombinant LXRalphaLBD expressed in HEK293T cells co-expressing GAL4 DBD at 20 uM by transactivation assay; format: functional, cell-based; details: HEK-293T; method in brief: as §1
T2 sequence (whole entry): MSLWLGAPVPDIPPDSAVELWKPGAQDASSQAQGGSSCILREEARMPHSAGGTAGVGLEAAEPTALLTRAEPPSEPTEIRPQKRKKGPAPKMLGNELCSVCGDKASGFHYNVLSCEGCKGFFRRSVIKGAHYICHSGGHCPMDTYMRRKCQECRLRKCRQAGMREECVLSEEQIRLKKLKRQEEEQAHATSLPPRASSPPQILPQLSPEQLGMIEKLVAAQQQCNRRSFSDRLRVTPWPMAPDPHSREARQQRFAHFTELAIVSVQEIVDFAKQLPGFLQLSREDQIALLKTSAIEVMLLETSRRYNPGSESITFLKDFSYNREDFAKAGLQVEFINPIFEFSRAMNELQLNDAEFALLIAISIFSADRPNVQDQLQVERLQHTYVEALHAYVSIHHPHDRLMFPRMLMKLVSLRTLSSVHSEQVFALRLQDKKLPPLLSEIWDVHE

HEK-293T [3] = assay: Antagonist activity at FXRalphaLBD expressed in HEK293T cells co-expressing GAL4 DBD assessed as inhibition of CDCA-induced transactivation at 60 uM after 18 hrs by luciferase reporter gene assay; format: functional, cell-based; details: Homo sapiens
Method in brief: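 Mammalian one-hybrid assay in HEK293T cells cotransfected with pCMX-Gal4DBD-FXRαLBD, UAS-TK-Luc reporter and pRL-SV40 Renilla vector. Cells were exposed to vehicle or compound for 18 h, with or without 20 μM CDCA. Read-out was dual-luciferase. Three independent experiments.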

[4] = Binding affinity to FXRalphaLBD assessed as fluorescence quenching after 1 hr
Method in brief: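 Untagged FXRαLBD (His-tag removed with thrombin; Ni-NTA and ion exchange purified), 1 μM, was incubated with varied compound concentrations for 1 h at 4 °C. Tryptophan fluorescence was read at 25 °C: excitation 280 nm, emission 300–400 nm, 5 nm slits. KD was fitted from quenching.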

HEK-293T [5] = assay: Antagonist activity at FXRalpha/RXRalpha expressed in HEK293T cells co-expressing GAL4 DBD assessed as inhibition of CDCA-induced transactivation at 40 uM after 18 hrs by luciferase reporter gene assay; format: functional, cell-based; details: Homo sapiens
Method in brief: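 FXR transactivation in HEK293T cells transiently transfected with pcDNA3.1-FXRα, pcDNA3.1-RXRα, pGL3-FXRE-Luc and pRL-SV40 Renilla vector. Medium was replaced 6 h after transfection with medium holding compound at varied concentrations, with or without 20 μM CDCA, for 18 h. Read-out was dual-luciferase. Three independent experiments.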

[6] = Antagonist activity at GST-tagged human recombinant FXRalphaLBD expressed in Escherichia coli BL21 cells assessed as inhibition of CDCA-induced SRC-1 co-activator association at 40 uM by HTRF assay; format: functional
Method in brief: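 HTRF coactivator recruitment: 10 nM GST-human FXRαLBD (residues 238–473, E. coli BL21(DE3)), 0.83 nM anti-GST-Eu cryptate, 100 nM biotin-SRC1 peptide, 41.75 nM SA/XL665. Buffer was 50 mM Hepes pH 7.0, 125 mM KF, 0.125% CHAPS, 0.05% dry milk. Compound alone or with CDCA, 30 min at room temperature. Signal was 1000×(668/620 nm). Primary screen at 40 μM; IC50 as mean ± SE, three experiments.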

Mus musculus = assay: Reduction of hepatic triglyceride level in cholesterol-fed C57BL/6 mouse at 50 mg/kg, po after 10 days; format: functional; design: scale not given: the % may be the effect or the level left
Method in brief: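 Male C57BL/6 mice, 8–12 weeks old, were randomized into five groups of nine. Control mice had ground chow; the other groups had chow with 2% cholesterol. Compound (50 or 100 mg/kg) or reference (100 mg/kg) was suspended in 0.5% CMC-Na and given by oral gavage; control and vehicle mice got 0.5% CMC-Na. Serum and hepatic triglyceride and total cholesterol were measured.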

[7] = target: T3, Peroxisome proliferator-activated receptor gamma (Homo sapiens) (UniProt P37231); assay: Antagonist activity at recombinant PPARgamma LBD expressed in HEK293T cells co-expressing GAL4 DBD assessed as inhibition of rosiglitazone-induced transactivation at 20 uM by luciferase reporter gene assay; format: functional, cell-based; details: HEK-293T; method in brief: as §1
T3 sequence (whole entry): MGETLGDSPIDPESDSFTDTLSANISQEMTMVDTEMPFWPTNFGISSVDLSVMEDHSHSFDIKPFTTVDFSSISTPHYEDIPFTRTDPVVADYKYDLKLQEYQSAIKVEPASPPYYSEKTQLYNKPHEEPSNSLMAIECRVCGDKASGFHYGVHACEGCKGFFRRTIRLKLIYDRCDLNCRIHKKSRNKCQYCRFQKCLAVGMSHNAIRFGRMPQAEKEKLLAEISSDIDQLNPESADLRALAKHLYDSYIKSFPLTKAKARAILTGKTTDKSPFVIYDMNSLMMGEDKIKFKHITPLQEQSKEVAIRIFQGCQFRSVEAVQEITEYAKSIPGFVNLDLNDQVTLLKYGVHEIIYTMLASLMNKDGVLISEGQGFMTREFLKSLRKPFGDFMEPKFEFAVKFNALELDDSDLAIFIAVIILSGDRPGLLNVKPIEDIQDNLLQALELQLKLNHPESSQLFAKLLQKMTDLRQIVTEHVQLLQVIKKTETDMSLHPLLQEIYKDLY

SMILES: COc1cc(/C=C2\C(=O)N(c3cccc([N+](=O)[O-])c3)N=C2c2ccccc2)ccc1O
- Activity [1]: inactive
- Activity [2]: inactive
- inhibition (HEK-293T [3]): Active
- Activity [4]: Dose-dependent effect
- Kd [4]: 23.1 µM
- inhibition (HEK-293T [5]): Active
- inhibition at 40 µM [6]: 70.4%
- Activity (Mus musculus): 43.5%
- inhibition [7]: inactive
